According to ChEMBL document CHEMBL3616436, “Synthesis, cytotoxicity and antimicrobial activity of thiourea derivatives incorporating 3-(trifluoromethyl)phenyl moiety” (Eur J Med Chem, 2015):
Values after ≈ are worked out from the molar mass of the structure shown.

Assays:
Staphylococcus aureus [1] = assay: Antimicrobial activity against hospital methicillin-resistant Staphylococcus aureus 80/05 after 18 hrs by twofold serial microdilution method; type: functional; conditions: 80/05, 18 h
Procedure, shortened: (§1)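 Twofold serial microdilution in Mueller-Hinton broth. Compound stock was made in DMSO and diluted in sterile water. Tested range was 0.125–512 µg/mL. Final inoculum was 10^5 CFU/mL. Plates were incubated 18 h at 35 °C. MIC is the lowest concentration preventing visible growth.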

[2] = tested on: Staphylococcus epidermidis; assay: Ratio of ciprofloxacin MIC to compound MIC for hospital methicillin-resistant Staphylococcus epidermidis 23/04 after 18 hrs by twofold serial microdilution method; type: functional
Procedure, shortened: (§2)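 Ratio of MICs for ciprofloxacin and test agent, each from twofold serial broth microdilution in Mueller-Hinton broth following CLSI guidelines. DMSO stock was diluted in sterile water to 0.125–512 µg/mL, with a final inoculum of 10^5 CFU/mL.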

Staphylococcus aureus [3] = assay: Antimicrobial activity against Staphylococcus aureus ATCC 29213 after 18 hrs by twofold serial microdilution method; type: functional; conditions: ATCC 29213, 18 h
[4] = tested on: Staphylococcus epidermidis; assay: Antimicrobial activity against hospital methicillin-resistant Staphylococcus epidermidis 31/04 after 18 hrs by twofold serial microdilution method; type: functional; conditions: 31/04, 18 h; procedure, shortened: as §1
[5] = Cytotoxicity against human MT4 cells; type: cell-based
Staphylococcus aureus [6] = assay: Antimicrobial activity against Staphylococcus aureus ATCC 29213 at 400 ug after 18 hrs by disc-diffusion method; type: functional; conditions: ATCC 29213, 18 h, read-out: IZ
Procedure, shortened: (§3)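 Disc diffusion on Mueller-Hinton II agar per CLSI; 9 mm paper discs loaded with 400 µg compound from DMSO solution, dried, placed on agar; growth inhibition zone diameter read after 18 h at 35°C.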

[7] = tested on: Staphylococcus epidermidis; assay: Antimicrobial activity against hospital methicillin-resistant Staphylococcus epidermidis 76/04 after 18 hrs by twofold serial microdilution method; type: functional; conditions: 76/04, 18 h; procedure, shortened: as §1
Staphylococcus aureus [8] = assay: Ratio of ciprofloxacin MIC to compound MIC for hospital methicillin-resistant Staphylococcus aureus 573/11 after 18 hrs by twofold serial microdilution method; type: functional; procedure, shortened: as §2
Poliovirus 1 = assay: Antiviral activity against Poliovirus type 1 ATCC VR-1562 infected in African green monkey Vero 76 cells assessed as reduction of virus-plaque formation after 2 days by crystal violet staining; type: functional, organism-based; conditions: Enterovirus C, ATCC VR-1562, Vero, 48 h
Staphylococcus aureus [9] = assay: Antimicrobial activity against hospital methicillin-resistant Staphylococcus aureus 81/05 after 18 hrs by twofold serial microdilution method; type: functional; conditions: 81/05, 18 h; procedure, shortened: as §1
[10] = tested on: Staphylococcus epidermidis; assay: Antimicrobial activity against hospital methicillin-resistant Staphylococcus epidermidis 16/04 after 18 hrs by twofold serial microdilution method; type: functional; conditions: 16/04, 18 h; procedure, shortened: as §1
Staphylococcus aureus [11] = assay: Ratio of ciprofloxacin MIC to compound MIC for hospital methicillin-resistant Staphylococcus aureus 57/05 after 18 hrs by twofold serial microdilution method; type: functional; procedure, shortened: as §2
[12] = tested on: Staphylococcus epidermidis; assay: Antimicrobial activity against Staphylococcus epidermidis ATCC 12228 after 18 hrs by twofold serial microdilution method; type: functional; conditions: ATCC 12228, 18 h
Staphylococcus aureus [13] = assay: Antimicrobial activity against hospital methicillin-resistant Staphylococcus aureus 57/05 after 18 hrs by twofold serial microdilution method; type: functional; conditions: 57/05, 18 h; procedure, shortened: as §1
[14] = tested on: Human immunodeficiency virus 1; assay: Antiviral activity against HIV1 3B infected in human MT4 cells assessed as protection against virus-induced cytopathogenicity by MTT assay; type: functional, organism-based; conditions: Human immunodeficiency virus 1, 3B
Vaccinia virus = assay: Antiviral activity against Human Vaccinia virus ATCC VR-1549 infected in African green monkey Vero 76 cells assessed as reduction of virus-plaque formation after 3 days by crystal violet staining; type: functional, organism-based; conditions: Orthopoxvirus vaccinia, ATCC VR-1549, Vero, 72 h
Staphylococcus aureus [15] = assay: Antimicrobial activity against Staphylococcus aureus NCTC 4163 after 18 hrs by twofold serial microdilution method; type: functional; conditions: NCTC 4163, 18 h
[16] = tested on: Staphylococcus epidermidis; assay: Antimicrobial activity against Staphylococcus epidermidis ATCC 35984 at 400 ug after 18 hrs by disc-diffusion method; type: functional; conditions: ATCC 35984, 18 h, read-out: IZ; procedure, shortened: as §3
[17] = Antiviral activity against Bovine viral diarrhea virus 1-NADL ATCC VR-534 infected in MDBK cells assessed as protection against virus-induced cytopathogenicity after 3 to 4 days by MTT assay; type: functional, cell-based; conditions: Bovine viral diarrhea virus isolates and strains, ATCC VR-534, MDBK
Procedure, shortened: (§4)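 Cells seeded in 96-well plates (BHK 5x10^4, MDBK 3x10^4 cells/well), grown overnight to confluence, infected at m.o.i. 0.01 (BHK for Reo-1, MDBK for BVDV); serial compound dilutions in maintenance medium with 0.5% inactivated FBS added after 1 h; viability by MTT after 3–4 days at 37°C; EC50 for 50% protection by linear regression.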

Human alphaherpesvirus 1 = assay: Antiviral activity against Human herpesvirus 1 KOS ATCC VR-1493 infected in African green monkey Vero 76 cells assessed as reduction of virus-plaque formation after 3 days by crystal violet staining; type: functional, organism-based; conditions: Human alphaherpesvirus 1, KOS ATCC VR1493, Vero, 72 h
Procedure, shortened: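 Plaque reduction: Vero-76 at 2x10^5 cells/well grown to confluent monolayers, infected 2 h at 50–100 PFU/well; after removing unadsorbed virus, overlay of D-MEM, 1% inactivated FBS, 0.75% methylcellulose with or without serial compound dilutions; 3 days at 37°C, fixed and stained with crystal violet in 50% ethanol, plaques counted; EC50 by linear regression.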

Bacillus cereus = assay: Antimicrobial activity against Bacillus cereus ATCC 11778 at 400 ug after 18 hrs by disc-diffusion method; type: functional; conditions: ATCC 11778, 18 h, read-out: IZ; procedure, shortened: as §3
Staphylococcus aureus [18] = assay: Antimicrobial activity against hospital methicillin-resistant Staphylococcus aureus 573/11 after 18 hrs by twofold serial microdilution method; type: functional; conditions: 573/11, 18 h; procedure, shortened: as §1
Staphylococcus aureus [19] = assay: Antimicrobial activity against hospital methicillin-resistant Staphylococcus aureus 522/11 after 18 hrs by twofold serial microdilution method; type: functional; conditions: 522/11, 18 h; procedure, shortened: as §1
[20] = tested on: Mycobacterium tuberculosis; assay: Antimycobacterial activity against drug-sensitive Mycobacterium tuberculosis Spec. 192; type: functional
Procedure, shortened: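 Classical test-tube successive-dilution method in Youmans' modification of Proskauer and Beck liquid medium with 10% bovine serum. Inoculum came from 14-day cultures. DMSO stock was 10 mg/mL, diluted geometrically in medium. Tubes were incubated at 37 °C. Concentrations tested were 3.1, 6.2, 12.5, 25, 50 and 100 µg/ml. MIC is the minimum concentration inhibiting growth relative to compound-free tubes.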

[21] = tested on: Mammalian orthoreovirus 1; assay: Antiviral activity against Reovirus type-1 ATCC VR-214 infected in BHK cells assessed as protection against virus-induced cytopathogenicity after 3 to 4 days by MTT assay; type: functional, cell-based; conditions: Mammalian orthoreovirus 1, ATCC VR-214, BHK; procedure, shortened: as §4
Micrococcus luteus = assay: Antimicrobial activity against Micrococcus luteus ATCC 10240 at 400 ug after 18 hrs by disc-diffusion method; type: functional; conditions: ATCC 10240, 18 h, read-out: IZ; procedure, shortened: as §3
Staphylococcus aureus [22] = assay: Antimicrobial activity against Staphylococcus aureus ATCC 25923 after 18 hrs by twofold serial microdilution method; type: functional; conditions: ATCC 25923, 18 h
[23] = tested on: Staphylococcus epidermidis; assay: Antimicrobial activity against hospital methicillin-resistant Staphylococcus epidermidis 63/04 after 18 hrs by twofold serial microdilution method; type: functional; conditions: 63/04, 18 h; procedure, shortened: as §1
[24] = tested on: Staphylococcus epidermidis; assay: Antimicrobial activity against hospital methicillin-resistant Staphylococcus epidermidis 24/04 after 18 hrs by twofold serial microdilution method; type: functional; conditions: 24/04, 18 h; procedure, shortened: as §1

| Structure (SMILES) | MIC (Staphylococcus aureus [1]) [µg/mL] | Ratio [2] | MIC (Staphylococcus aureus [3]) [µg/mL] | MIC [4] [µg/mL] | CC50 [5] [µM] | zone of inhibition at 400 µg/disc (Staphylococcus aureus [6]) [mm] | MIC [7] [µg/mL] | Ratio (Staphylococcus aureus [8]) | EC50 (Poliovirus 1) [µM] | MIC (Staphylococcus aureus [9]) [µg/mL] | MIC [10] [µg/mL] | Ratio (Staphylococcus aureus [11]) | MIC [12] [µg/mL] | MIC (Staphylococcus aureus [13]) [µg/mL] | EC50 [14] [µM] | EC50 (Vaccinia virus) [µM] | MIC (Staphylococcus aureus [15]) [µg/mL] | zone of inhibition at 400 µg/disc [16] [mm] | EC50 [17] [µM] | EC50 (Human alphaherpesvirus 1) [µM] | further results |
| --- | --- | --- | --- | --- | --- | --- | --- | --- | --- | --- | --- | --- | --- | --- | --- | --- | --- | --- | --- | --- | --- |
| Fc1cccc(NC(=S)Nc2cccc(C(F)(F)F)c2)c1 | 8 (≈ 25.5 µM) | 128 | 8 (≈ 25.5 µM) | 8 (≈ 25.5 µM) | 20 | 21 | 16 (≈ 50.9 µM) | 128 | > 20 | 8 (≈ 25.5 µM) | 8 (≈ 25.5 µM) | 128 | 8 (≈ 25.5 µM) | 4 (≈ 12.7 µM) | > 20 | > 20 | 4 (≈ 12.7 µM) | 19 | > 10 | > 20 | zone of inhibition at 400 µg/disc (Bacillus cereus): 18 mm; MIC (Staphylococcus aureus [18]): 8 µg/mL (≈ 25.5 µM); MIC (Staphylococcus aureus [19]): 8 µg/mL (≈ 25.5 µM); MIC [20]: > 100 µg/mL; EC50 [21]: > 9.4 µM; zone of inhibition at 400 µg/disc (Micrococcus luteus): 21 mm; MIC (Staphylococcus aureus [22]): 4 µg/mL (≈ 12.7 µM); MIC [23]: 16 µg/mL (≈ 50.9 µM); MIC [24]: 8 µg/mL (≈ 25.5 µM) |
| FC(F)(F)c1cccc(NC(=S)NCCc2ccccc2)c1 | 8 (≈ 24.7 µM) | 128 | 8 (≈ 24.7 µM) | 16 (≈ 49.3 µM) | 8.8 | 15 | 8 (≈ 24.7 µM) | 128 | > 46 | 16 (≈ 49.3 µM) | 8 (≈ 24.7 µM) | 128 | 16 (≈ 49.3 µM) | 8 (≈ 24.7 µM) | > 8.8 | > 46 | 8 (≈ 24.7 µM) | 17 | > 48 | > 46 | zone of inhibition at 400 µg/disc (Bacillus cereus): 16 mm; MIC (Staphylococcus aureus [18]): 16 µg/mL (≈ 49.3 µM); MIC (Staphylococcus aureus [19]): 16 µg/mL (≈ 49.3 µM); MIC [20]: 100 µg/mL (≈ 308 µM); EC50 [21]: > 29 µM; zone of inhibition at 400 µg/disc (Micrococcus luteus): 15 mm; MIC (Staphylococcus aureus [22]): 8 µg/mL (≈ 24.7 µM); MIC [23]: 8 µg/mL (≈ 24.7 µM); MIC [24]: 16 µg/mL (≈ 49.3 µM) |
| Fc1ccc(NC(=S)Nc2cccc(C(F)(F)F)c2)cc1Cl | 0.25 (≈ 0.717 µM) | 128 | 1 (≈ 2.87 µM) | 1 (≈ 2.87 µM) | 8 | 30 | 0.25 (≈ 0.717 µM) | 128 | > 20 | 0.25 (≈ 0.717 µM) | 1 (≈ 2.87 µM) | 128 | 2 (≈ 5.73 µM) | 1 (≈ 2.87 µM) | > 8 | > 20 | 1 (≈ 2.87 µM) | 27 | > 11 | > 20 | zone of inhibition at 400 µg/disc (Bacillus cereus): 25 mm; MIC (Staphylococcus aureus [18]): 0.5 µg/mL (≈ 1.43 µM); MIC (Staphylococcus aureus [19]): 0.5 µg/mL (≈ 1.43 µM); MIC [20]: 50 µg/mL (≈ 143 µM); EC50 [21]: > 10 µM; zone of inhibition at 400 µg/disc (Micrococcus luteus): 30 mm; MIC (Staphylococcus aureus [22]): 1 µg/mL (≈ 2.87 µM); MIC [23]: 0.5 µg/mL (≈ 1.43 µM); MIC [24]: 1 µg/mL (≈ 2.87 µM) |
